Assay [1] deals with T1, Endothelin-1 receptor (Homo sapiens, UniProt P25101).
T1 sequence (P25101 whole entry): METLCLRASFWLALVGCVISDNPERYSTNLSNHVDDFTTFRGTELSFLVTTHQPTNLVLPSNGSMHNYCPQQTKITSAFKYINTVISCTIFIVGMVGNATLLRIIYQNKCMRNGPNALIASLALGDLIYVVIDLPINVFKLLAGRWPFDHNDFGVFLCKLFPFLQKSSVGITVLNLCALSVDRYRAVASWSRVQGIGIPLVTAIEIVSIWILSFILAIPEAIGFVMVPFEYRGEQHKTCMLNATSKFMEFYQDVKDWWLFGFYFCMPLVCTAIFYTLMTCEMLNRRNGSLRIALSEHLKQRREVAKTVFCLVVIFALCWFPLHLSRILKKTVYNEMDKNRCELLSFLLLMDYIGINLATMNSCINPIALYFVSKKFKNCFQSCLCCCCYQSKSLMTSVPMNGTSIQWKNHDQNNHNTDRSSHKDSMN
Kind of assay: Inhibition of [125I]ET1 binding to cloned human ET-A receptor. The method, boiled down:
(§1)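 Membranes from CHO cells stably expressing cloned human ET-A receptor (0.5 μg per tube) incubated with [125I]ET-1 (0.3 nM) alone or with increasing unlabeled ligand, 1 h at 30 °C. Bound and free separated by filtration and counted by γ-counter. Nonspecific binding 8-25%. Apparent Ki from competition curves, n ≥ 3.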

In assay [2] the target is T2, Endothelin receptor type B (Homo sapiens, UniProt P24530).
T2 sequence (P24530 whole entry): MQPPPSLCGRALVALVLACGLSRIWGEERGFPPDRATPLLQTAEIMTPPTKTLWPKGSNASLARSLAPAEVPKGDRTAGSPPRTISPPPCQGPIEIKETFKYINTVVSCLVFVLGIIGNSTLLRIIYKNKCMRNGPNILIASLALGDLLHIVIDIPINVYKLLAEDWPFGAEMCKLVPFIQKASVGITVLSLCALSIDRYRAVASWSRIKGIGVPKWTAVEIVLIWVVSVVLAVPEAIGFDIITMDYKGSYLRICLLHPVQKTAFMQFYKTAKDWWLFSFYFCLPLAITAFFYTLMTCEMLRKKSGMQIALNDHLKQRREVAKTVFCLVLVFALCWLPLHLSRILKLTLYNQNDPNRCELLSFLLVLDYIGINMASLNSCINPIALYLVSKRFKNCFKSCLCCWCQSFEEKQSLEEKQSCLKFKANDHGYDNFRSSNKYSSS
Kind of assay: Inhibition of [125I]ET1 binding to cloned human ET-B receptor. The gist of the method:
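Membranes from CHO cells stably expressing cloned human ET-B receptor (0.05 μg per tube) incubated with [125I]ET-1 (0.3 nM), without or with rising concentrations of unlabeled ligand, 30 °C for 1 h. Filtration separated bound from free, gamma counting. Nonspecific binding 2-5%. Apparent Ki derived from competition curves, n ≥ 3.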

The target of assay [3] is T1, Endothelin-1 receptor. Kind of assay: Inhibition of [125I]ET1 binding to cloned human Endothelin A receptor. The method, boiled down:
as §1

In general, Ki refers to a dissociation constant, usually derived from enzyme kinetics or from competition with a known ligand. High values mean weaker binding, low ones tighter binding. As to `COc1ccc([C@@H]2c3ccccc3[C@H](c3ccc(OC)cc3)[C@H]2C(=O)O)cc1`, the Ki at Endothelin-1 receptor [1] turned out to be 422 nM; in assay [2], 2440 nM.

`COc1ccc([C@H]2c3ccccc3[C@@H](c3ccc4c(c3)OCO4)[C@@H]2C(=O)O)cc1`: the Ki at Endothelin-1 receptor [1] was determined as 43 nM; in assay [2], 757 nM.

In the case of `COc1ccc([C@H]2c3ccccc3[C@@H](c3ccccc3)[C@@H]2C(=O)O)cc1`, the inhibitory constant (Ki) at Endothelin-1 receptor [3] was 5670 nM; in assay [2], over 30000 nM.

On to `CCCOc1ccc2c(c1)[C@@H](c1ccc(OC)cc1)[C@H](C(=O)O)[C@H]2c1ccc2c(c1)OCO2`, for which the Ki was determined as 11.3 nM on Endothelin-1 receptor [1] and 1040 nM in assay [2].

As to `O=C(O)[C@H]1[C@H](c2ccccc2)c2ccccc2[C@@H]1c1ccccc1`, the inhibition constant (Ki) was 11200 nM on Endothelin-1 receptor [1] and over 30000 nM in assay [2].

For `COc1ccc([C@@H]2c3cc(O)ccc3[C@H](c3ccc4c(c3)OCO4)[C@H]2C(=O)O)cc1`, the Ki worked out at 15 nM on Endothelin-1 receptor [1] and 483 nM in assay [2].

Turning to `CCCOc1ccc2c(c1)[C@@H](c1ccc(OC)cc1OCC(=O)O)[C@H](C(=O)O)[C@H]2c1ccc2c(c1)OCO2` [SB-209670], the figures for the Ki (on Endothelin-1 receptor [1]; in assay [2]) were 0.43 nM and 14.7 nM, respectively.

(Values after ChEMBL document CHEMBL1127519, “1,3-Diarylindan-2-carboxylic acids, potent and selective non-peptide endothelin receptor antagonists” (J Med Chem, 1994).)
